TDP2 absorb – blocks human TDP2 phosphodiesterase activity; hit rate 0.34% among 370,000; recombinant TDP2, T5PNP hydrolysis, p-nitrophenol absorbance 415 nm; O95551; inhibition, % at 12.8 µM;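 active = inhibition above the mean of all tested compounds plus 3 SD, set per campaign, cut at about 25% in these data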;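 also: 0% = DMSO with enzyme and 100% = buffer with substrate but no TDP2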
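test system = human TDP2 enzyme | input = TDP2 enzyme at 120 nM final | medium = 50 mM Tris-HCl pH 7.5 with Mg2+, KCl, DTT, BSA | also added = T5PNP substrate, 5 mM | times = 2 h at 37 °C | technique = epi absorbance | benchmarks = high control without enzyme, low control DMSO plus TDP2 | replication = each compound tested once, singlicate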
DDE Tn6 FP inh – DD(E)-Tn6 binding inhibition, primary FP screen; hit rate 0.21% among 370,000; inhibition, % at 8.3 µM; Fibrin DD(E) TRITC-Tn6 fluorescence polarization displacement;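 active = inhibition above a per-campaign cutoff: mean of compounds within control limits plus 3 SD, cut at about 15% in these data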;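 also: 0% = median of all compound wells on the plate and 100% = blocking peptide control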
Target sequence (P02675 whole entry, looked up): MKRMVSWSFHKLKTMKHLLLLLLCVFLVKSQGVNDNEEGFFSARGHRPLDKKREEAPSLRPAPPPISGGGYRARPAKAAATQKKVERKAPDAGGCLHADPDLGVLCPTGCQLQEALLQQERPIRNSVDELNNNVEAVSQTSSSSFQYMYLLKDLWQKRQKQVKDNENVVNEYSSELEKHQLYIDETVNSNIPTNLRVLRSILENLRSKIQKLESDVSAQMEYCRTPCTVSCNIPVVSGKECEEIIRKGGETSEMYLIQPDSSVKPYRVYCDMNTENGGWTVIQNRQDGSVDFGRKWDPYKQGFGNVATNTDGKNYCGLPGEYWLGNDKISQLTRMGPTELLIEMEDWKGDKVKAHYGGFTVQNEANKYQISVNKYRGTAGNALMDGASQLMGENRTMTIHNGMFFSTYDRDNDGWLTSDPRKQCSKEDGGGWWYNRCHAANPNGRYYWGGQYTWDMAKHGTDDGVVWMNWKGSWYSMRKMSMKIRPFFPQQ
UHRF1 binding – blocks human UHRF1 binding to methylated DNA. Q96T88. inhibition, % at 4.4 µM. hit rate 0.75% among 370,000. UHRF1 binding to methylated oligo, TR-FRET. AID 687016; in the data active = inhibition above about 21%;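 also: UHRF1 SRA domain binding a hemimethylated CpG hairpin DNA probe; 0% = median of test compound wells and 100% = reference inhibitor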
MBD2 DNA inh – inhibitors of human MBD2 binding to methylated oligonucleotide | TR-FRET | hit rate 0.31% among 370,000 | inhibition, % at 4.4 µM | AID 686964; in the data active = inhibition above about 13%
LEDGF integ inh – blocks HIV-1 LEDGF/p75-dependent DNA integration; hit rate 0.64% among 370,000; inhibition, % at 3.7 µM; TR-FRET IN-LEDGF/p75 DNA integration, Eu/Cy5; AID 743269;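 active = inhibition above the screen-wide mean plus 3 SD, cut at about 13% in these data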;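 also: signal is the Cy5 over europium emission ratio at 671 and 618 nm; 0% = plate median of compound wells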
Tn7 DDE FP – inhibitors of Tn7 peptide binding to human fibrin DD(E); FP displacement of FITC-Tn7 peptide from fibrin DD(E); 0% = median of compound wells per plate; inhibition, % at 8.3 µM; hit rate 0.13% among 370,000; AID 720508;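 active = inhibition above the mean of compounds falling within the control limits plus 3 SD of them, cut at about 14% in these data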;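 also: 0% = plate median of compound wells and 100% = 10 µM Aha-Tn7 peptide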
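Test system: human clot-derived fibrin DD(E) complex / Quantity: 2 µM final DD(E) protein / Incubation: 10 min plus 3 h, room temperature / Measured by: fluorescence polarization / Benchmarks: high control of 10 µM Aha-Tn7 peptide / Replicates: singlicate testing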
UHRF1 ctr MBD2 – inhibits human UHRF1 binding to methylated oligonucleotide, MBD2 counter-screen; shares compounds with MBD2 DNA inh; TR-FRET; inhibition, % at 4.4 µM; hit rate 25% among 1,000; in the data active = inhibition above about 21%;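 also: UHRF1 SRA domain binding a labeled hemimethylated CpG hairpin DNA; 0% = vehicle only and 100% = reference inhibitor with vehicle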
MBD2 confirm – MBD2-DBD methyl-DNA binding inhibition, TR-FRET confirmation; inhibition, % at 4.4 µM; shares compounds with MBD2 DNA inh; AID 720531; hit rate 26% among 1,000; TR-FRET MBD2-DBD binding to methylated oligonucleotide
DDE Tn7 confirm – confirmation of inhibitors of Tn7 binding to human fibrin DD(E); shares compounds with Tn7 DDE FP; FP displacement of TRITC-Tn7 peptide from DD(E); 0% set at plate's compound-well median; inhibition, % at 8.3 µM; hit rate 5% among 460; AID 720628;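 active = inhibition above the campaign cutoff, the mean of compounds within control limits plus 3 SD, cut at about 14% in these data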;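 also: 100% = median FP of high control wells holding Aha-Tn7 inhibitor peptide; displacers lower polarization since freed probe rises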
DDE Tn7 FP ctr – counter-screen for inhibitors of Tn7 peptide binding to fibrin DD(E). inhibition, % at 8.3 µM. shares compounds with Tn7 DDE FP. TRITC-Tn7 probe displacement, fluorescence polarization. AID 720633. hit rate 3% among 460;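 active = inhibition above the cutoff, the mean of compounds lying between the control bounds plus 3 SD of those compounds, cut at about 17% in these data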;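 also: 0% = median of compound sample wells and 100% = excess unlabeled Aha-Tn7 peptide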
Tn6 DDE ctr – counter-screen hit for Tn6 peptide-fibrin DD(E) binding disruption; AID 720621; hit rate 2% among 680; inhibition, % at 8.3 µM; TRITC-Tn6 fluorescence polarization displacement; 0% = median of compound wells, not DMSO; shares compounds with DDE Tn6 FP inh;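 active = inhibition above the mean of test compounds lying between the control limits plus 3 SD of those, cut at about 14% in these data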;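 also: 0% = median of compound wells and 100% = wells with Aha-Tn7 blocking peptide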
DDE Tn6 confirm – confirmation of inhibitors of Tn6 binding to human fibrin DD(E); hit rate 10% among 680; inhibition, % at 8.3 µM; FP displacement of TRITC-Tn6 peptide from DD(E); 0% = per-plate median of test wells; shares compounds with DDE Tn6 FP inh;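 active = inhibition above the mean of compounds lying within the control limits plus 3 SD, cut at about 16% in these data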;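 also: 100% = high control wells holding a competing inhibitor peptide at 10 µM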
TDP2 confirm – human TDP2 inhibition, confirmation | shares compounds with TDP2 absorb | recombinant human TDP2, absorbance read-out | inhibition, % at 12.8 µM | hit rate 22% among 1,100; in the data active = inhibition above about 25%;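 also: 0% = vehicle with enzyme and 100% = no enzyme buffer only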
IN multimer up – HIV-1 integrase multimerization activation, counter-screen. shares compounds with LEDGF integ inh. activation, % at 7.7 µM. TR-FRET HIV-1 integrase multimerization, biochemical. hit rate 17% among 2,000; in the data active = activation above about 8.9%
TRFRET interf – counter-screen for LEDGF/p75 integration inhibitors: TR-FRET optical interference. AID 1053135. 2,000 tested, under 10 active. TR-FRET optical interference counterscreen, HIV-1 IN multimerization. inhibition, % at 7.7 µM. shares compounds with LEDGF integ inh;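 active = inhibition above the mean over all tested compounds plus 3 SD, which no compound reached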;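 also: 0% = integrase with antibodies and DMSO and 100% = antibodies without integrase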
IN-LEDGF confirm – confirmation of HIV-1 LEDGF/p75-dependent integration inhibitors | AID 1053136 | inhibition, % at 3.7 µM | shares compounds with LEDGF integ inh | hit rate 36% among 2,000 | TR-FRET LEDGF/p75-dependent HIV-1 integration, biochemical
Starred values were filed as active, the others as inactive; . = not tested or not shown. Compounds with a hit are over-represented: about 1.9% of the library has one in this group of screens. Rule as the data show it, unless noted: active = inhibition above about 14%; inactive = the rest.

SMILES	TDP2 absorb	DDE Tn6 FP inh	UHRF1 binding	MBD2 DNA inh	LEDGF integ inh	Tn7 DDE FP	UHRF1 ctr MBD2	MBD2 confirm	IN multimer up	TRFRET interf	IN-LEDGF confirm	others
CCCCN1C(=O)/C(=C/C=C/c2ccco2)C(=O)NC1=S	4	-6	83*	29*	56*	-6	48*	19*	3	-17	74*
N#CCC[C@@H]1CC[C@]2(CCCN(Cc3ccncc3)C2)O1	8	1	1	3	0	9	.	.	.	.	.
CCCOC(=O)C1C2CCC(O2)C1C(=O)O (stereo not drawn)	0	6	3	0	-2	-5	.	.	.	.	.
O=c1[nH]c2ccccc2n1C1CCN(C(c2ccccc2OC(F)(F)F)c2nnnn2-c2ccc3c(c2)OCCO3)CC1 (stereo not drawn)	2	1	1	5	-3	0	.	.	.	.	.
CCCCN1C(=O)/C(=C\c2ccco2)C(=O)N(CCc2ccccc2)C1=O	-2	-3	-4	-1	0	-4	.	.	.	.	.
C[n+]1c(-c2ccccc2)c2cc(N)ccc2c2ccc(N)cc21	58*	49*	62*	55*	41*	22*	77*	86*	2	-12	64*	DDE Tn7 confirm=5;DDE Tn7 FP ctr=124*;Tn6 DDE ctr=5;DDE Tn6 confirm=124*;TDP2 confirm=20
N/C(=N\N=C/c1ccc(-c2ccc(O)c(C(=O)O)c2)o1)N[N+](=O)[O-]	28*	1	82*	48*	30*	4	55*	18*	35*	-125	25*	TDP2 confirm=-2
CS(=O)(=O)c1ccc(C2=C(CNC(=O)c3cccs3)[C@H]3CC[C@@H](C2)N3Cc2ccccc2)cc1	4	-7	0	3	4	-5	.	.	.	.	.
CN(C)[C@@H]1C(=O)C(C(N)=O)=C(O)[C@@]2(O)C(=O)C3=C(O)c4c(O)cccc4[C@@](C)(O)C3[C@H](O)C12 (stereo partly drawn)	14	-2	62*	19*	42*	4	9	1	15*	-53	25*
C[C@H]1CNCCN1c1ccc(N2CC[C@H](O)C2)c(C#N)c1	1	2	-3	-6	2	-5	.	.	.	.	.
O=C(c1ccc(Cl)cc1)C1CCCN(Cc2ccc3ncccc3c2)C1 (stereo not drawn)	-7	-1	25*	15*	-4	-4	8	2	.	.	.

Source: PubChem BioAssay
